SMILES strings stand for the structures. A value given as a limit tells only on which side of the number the result lay.

One data set concerns MDA-MB-231. In words: Antiproliferative activity against human MDA-MB-231 cells assessed as cell growth inhibition by measuring lethal concentration incubated for 48 hrs by sulforhodamine B assay. The data set is classed as functional. As to conditions: read-out: LC50 (the source's name). (In general: Sulforhodamine B stains cellular protein and so reports cell mass.)
The test system of data set [1] is NCI-H226. In words: Antiproliferative activity against human NCI-H226 cells assessed as cell growth at 0.00001 M incubated for 48 hrs by SRB assay relative to control. The data set is classed as functional. To be noted: read-out: Activity.
Data set [2] deals with NCI-H226. In words: Antiproliferative activity against human NCI-H226 cells assessed as cell growth at 0.0001 M incubated for 48 hrs by SRB assay relative to control. As to conditions: read-out: Activity. Format: functional.
For the next data set, the system named is COLO 205. In words: Antiproliferative activity against human COLO 205 cells assessed as cell growth inhibition by measuring lethal concentration incubated for 48 hrs by sulforhodamine B assay. The data set is classed as functional. As to conditions: read-out: LC50 (the source's name).
In another data set the test system is Malme-3M. In words: Growth inhibition against human Malme-3M cells assessed as total growth inhibitory concentration incubated for 48 hrs by sulforhodamine B assay. Format: functional.
For data set [3], the system named is OVCAR-5. Kind of data set: Growth inhibition against human OVCAR-5 cells assessed as total growth inhibitory concentration incubated for 48 hrs by sulforhodamine B assay. The data set is classed as functional.
Data set [4] concerns K562. In words: Antiproliferative activity against human K562 cells assessed as cell growth at 0.00001 M incubated for 48 hrs by SRB assay relative to control. To be noted: read-out: Activity. Format: functional.
For the next data set, the system named is NCI-H322M. Kind of data set: Antiproliferative activity against human NCI-H322M cells assessed as cell growth at 0.0001 M incubated for 48 hrs by SRB assay relative to control. Format: functional. To be noted: read-out: Activity.
The test system of the next data set is SK-OV-3. Kind of data set: Growth inhibition against human SK-OV-3 cells assessed as total growth inhibitory concentration incubated for 48 hrs by sulforhodamine B assay. The data set is classed as functional.
Data set [5] concerns NCI-H226. In words: Growth inhibition against human NCI-H226 cells assessed as total growth inhibitory concentration incubated for 48 hrs by sulforhodamine B assay. The data set is classed as functional.
For data set [6], the system named is Calf thymus DNA. Kind of data set: Binding affinity to calf thymus DNA assessed as binding constant at temperature of 308 K by Stern-Volmer quenching plot based fluorescence spectroscopic method. Format: nucleic-acid assay. As to conditions: Bos taurus.
For data set [7], the system named is K562. Kind of data set: Antiproliferative activity against human K562 cells assessed as cell growth at 0.0001 M incubated for 48 hrs by SRB assay relative to control. The data set is classed as functional. As to conditions: read-out: Activity.
The test system of data set [8] is Calf thymus DNA. Kind of data set: Binding affinity to calf thymus DNA assessed as fluorescence quenching intensity at 5 uM at temperature of 308 K by fluorescence spectroscopic method relative to control. The data set is classed as nucleic-acid assay. As to conditions: Bos taurus.
Data set [9] has as its system Calf thymus DNA. Kind of data set: Binding affinity to calf thymus DNA assessed as gibbs free energy change at temperature of 308 K by Van't Hoff plot analysis. Format: nucleic-acid assay. As to conditions: Bos taurus.
The next data set has as its system SN12C. In words: Growth inhibition against human SN12C cells assessed as total growth inhibitory concentration incubated for 48 hrs by sulforhodamine B assay. Format: functional.
Data set [10] has as its system Calf thymus DNA. Kind of data set: Binding affinity to calf thymus DNA assessed as fluorescence quenching intensity at 5 uM at temperature of 298 K by fluorescence spectroscopic method relative to control. Format: nucleic-acid assay. To be noted: Bos taurus.
For a further data set, the system named is MDA-MB-468. In words: Antiproliferative activity against human MDA-MB-468 cells assessed as cell growth at 0.0000001 M incubated for 48 hrs by SRB assay relative to control. The data set is classed as functional. As to conditions: dose 100 nM, read-out: Activity.
Data set [11] has as its system U-251. Kind of data set: Antiproliferative activity against human U-251 cells assessed as cell growth at 0.0001 M incubated for 48 hrs by SRB assay relative to control. Format: functional. To be noted: read-out: Activity.
For data set [12], the system named is K562. Kind of data set: Antiproliferative activity against human K562 cells assessed as cell growth at 0.000001 M incubated for 48 hrs by SRB assay relative to control. The data set is classed as functional. As to conditions: read-out: Activity.
Another data set deals with EKVX. In words: Antiproliferative activity against human EKVX cells assessed as cell growth at 0.00001 M incubated for 48 hrs by SRB assay relative to control. The data set is classed as functional. As to conditions: read-out: Activity. The procedure, abridged: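 NCI-60 five-dose screen (10^-4 to 10^-8 M). Cells grown in RPMI 1640 with 5% FBS and 2 mM L-glutamine, plated at 5,000-40,000 cells/well and preincubated 24 h. Drug given from DMSO stock, then 48 h at 37 °C, 5% CO2. For adherent lines, cells fixed with cold TCA, SRB-stained and read at 515 nm. Percent growth taken against time-zero and untreated control.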

The subject of a further data set is SW-620. In words: Antiproliferative activity against human SW620 cells assessed as cell growth at 0.00000001 M incubated for 48 hrs by SRB assay relative to control. Format: functional. To be noted: dose 10 nM, read-out: Activity.
Data set [13] relates to LOX IMVI. In words: Antiproliferative activity against human LOX IMVI cells assessed as cell growth inhibition by measuring lethal concentration incubated for 48 hrs by sulforhodamine B assay. Format: functional. To be noted: read-out: LC50 (the source's name).
For a further data set, the system named is MDA-MB-435. In words: Growth inhibition against human MDA-MB-435 cells assessed as total growth inhibitory concentration incubated for 48 hrs by sulforhodamine B assay. The data set is classed as functional.
A further data set has as its system T47D. Kind of data set: Growth inhibition against human T47D cells assessed as total growth inhibitory concentration incubated for 48 hrs by sulforhodamine B assay. Format: functional.
The subject of data set [14] is K562. Kind of data set: Antiproliferative activity against human K562 cells assessed as cell growth inhibition by measuring lethal concentration incubated for 48 hrs by sulforhodamine B assay. The data set is classed as functional. As to conditions: read-out: LC50 (the source's name).
Data set [15] concerns U-251. Kind of data set: Growth inhibition against human U-251 cells assessed as total growth inhibitory concentration incubated for 48 hrs by sulforhodamine B assay. The data set is classed as functional.
For data set [16], the system named is K562. Kind of data set: Growth inhibition against human K562 cells assessed as total growth inhibitory concentration incubated for 48 hrs by sulforhodamine B assay. Format: functional.
For the next data set, the system named is UACC-62. In words: Growth inhibition against human UACC-62 cells assessed as total growth inhibitory concentration incubated for 48 hrs by sulforhodamine B assay. The data set is classed as functional.
Data set [17] deals with LOX IMVI. In words: Growth inhibition against human LOX IMVI cells assessed as total growth inhibitory concentration incubated for 48 hrs by sulforhodamine B assay. The data set is classed as functional.
The test system of data set [18] is Calf thymus DNA. In words: Binding affinity to calf thymus DNA assessed as binding constant at temperature of 318 K by Stern-Volmer quenching plot based fluorescence spectroscopic method. Format: nucleic-acid assay. As to conditions: Bos taurus.
For a further data set, the system named is HCT-116. In words: Antiproliferative activity against human HCT-116 cells assessed as cell growth inhibition by measuring lethal concentration incubated for 48 hrs by sulforhodamine B assay. Format: functional. To be noted: read-out: LC50 (the source's name).
In the next data set the test system is NCI/ADR-RES. In words: Antiproliferative activity against human NCI/ADR-RES cells assessed as cell growth at 0.000001 M incubated for 48 hrs by SRB assay relative to control. The data set is classed as functional. To be noted: read-out: Activity.
Data set [19] relates to K562. Kind of data set: Antiproliferative activity against human K562 cells assessed as cell growth at 0.00000001 M incubated for 48 hrs by SRB assay relative to control. Format: functional. As to conditions: dose 10 nM, read-out: Activity.
Data set [20] has as its system LOX IMVI. Kind of data set: Antiproliferative activity against human LOX IMVI cells assessed as cell growth at 0.0001 M incubated for 48 hrs by SRB assay relative to control. Format: functional. As to conditions: read-out: Activity.
The subject of data set [21] is OVCAR-5. In words: Growth inhibition against human OVCAR-5 cells incubated for 48 hrs by sulforhodamine B assay. The data set is classed as functional.
Another data set has as its system RXF 393. Kind of data set: Growth inhibition against human RXF 393 cells assessed as total growth inhibitory concentration incubated for 48 hrs by sulforhodamine B assay. Format: functional.
In the next data set the test system is 786-0. In words: Growth inhibition against human 786-0 cells assessed as total growth inhibitory concentration incubated for 48 hrs by sulforhodamine B assay. Format: functional.
The next data set deals with NCI-H522. Kind of data set: Antiproliferative activity against human NCI-H522 cells assessed as cell growth at 0.0001 M incubated for 48 hrs by SRB assay relative to control. The data set is classed as functional. As to conditions: read-out: Activity.
Another data set has as its target Albumin (Bos taurus, UniProt P02769). Kind of data set: Binding affinity to bovine serum albumin assessed as fluorescence quenching by fluorescence spectroscopic method relative to control. As to conditions: cattle.

Albumin, sequence (P02769 whole entry): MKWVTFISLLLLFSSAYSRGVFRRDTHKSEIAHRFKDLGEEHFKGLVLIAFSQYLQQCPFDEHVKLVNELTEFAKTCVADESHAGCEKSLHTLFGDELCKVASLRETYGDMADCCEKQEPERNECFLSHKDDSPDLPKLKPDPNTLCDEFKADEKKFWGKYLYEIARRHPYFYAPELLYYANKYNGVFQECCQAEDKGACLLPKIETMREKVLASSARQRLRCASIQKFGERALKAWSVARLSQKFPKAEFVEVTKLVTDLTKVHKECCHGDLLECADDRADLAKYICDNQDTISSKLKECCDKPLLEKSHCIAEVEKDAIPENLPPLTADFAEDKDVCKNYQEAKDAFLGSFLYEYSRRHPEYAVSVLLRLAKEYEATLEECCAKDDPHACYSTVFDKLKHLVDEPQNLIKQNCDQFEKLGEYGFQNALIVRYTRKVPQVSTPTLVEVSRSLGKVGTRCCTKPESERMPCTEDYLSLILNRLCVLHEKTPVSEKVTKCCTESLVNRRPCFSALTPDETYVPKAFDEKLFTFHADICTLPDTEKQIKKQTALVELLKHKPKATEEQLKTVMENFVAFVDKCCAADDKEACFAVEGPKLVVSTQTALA

The term TGI denotes the concentration giving total growth inhibition. For the compound `COc1ccc(-c2cn3ccnc3c(-c3ccc4ncn(C5CCCCC5)c4c3)n2)cc1`, the CC50 with MDA-MB-231, in the data set on COLO 205, with LOX IMVI [13], with K562 [14] and in the data set with HCT-116 was greater than 100 µM in each case. Moreover, the values for the growth at 10 µM in the data set with NCI-H226 [1], with K562 [4] and in the data set on EKVX were 25%, 8% and 25%, respectively. Further, the growth at 100 µM is 39% in the data set on NCI-H226 [2]; 67% in the data set on NCI-H322M; 11% in the data set with K562 [7]; 6% in the data set with U-251 [11]; 19% with LOX IMVI [20]. Moreover, the TGI with Malme-3M was greater than 100 µM; in the data set on OVCAR-5 [3] it was greater than 100 µM; in the data set on SK-OV-3, 7.64 µM; in the data set on NCI-H226 [5], greater than 100 µM; in the data set on SN12C it was greater than 100 µM; with MDA-MB-435 it was greater than 100 µM. The TGI in the data set on T47D is 4.5 µM; in the data set on U-251 [15], greater than 100 µM; with K562 [16] it was greater than 100 µM; in the data set with UACC-62, greater than 100 µM; in the data set with LOX IMVI [17], greater than 100 µM. Also, the Kb in the data set with Calf thymus DNA [6] is 4.57 10^4/M; in the data set with Calf thymus DNA [18], 0.02 10^4/M. Also, the Activity came out at 65% with Calf thymus DNA [8] and 75% with Calf thymus DNA [10]. In addition, in the data set on Calf thymus DNA [9], the deltaG is -5.85 kcal/mol. In addition, the growth at 0.1 µM in the data set with MDA-MB-468 came to 99%. The growth at 1 µM was determined as 25% in the data set with K562 [12] and 38% in the data set with NCI/ADR-RES. For the same compound, the values for the growth at 0.01 µM in the data set on SW-620 and in the data set with K562 [19] were 98% and 105%, respectively.
A word on the GI50: it is the concentration giving 50% growth inhibition. Consider `c1ccc(Cn2cnc3ccc(-c4nc(-c5ccc6c(c5)ncn6C5CCCCC5)cn5ccnc45)cc32)cc1`, for which the growth at 100 µM is 36% with NCI-H226 [2], 14% in the data set on NCI-H322M and -42% with NCI-H522. Besides, the figures for the Activity in the data set with Calf thymus DNA [10] and at Albumin were 35% and 75%, respectively. Moreover, the growth at 0.1 µM in the data set on MDA-MB-468 came out at 104%. For the same compound, the growth at 10 µM in the data set on EKVX was -31%. In addition, in the data set on OVCAR-5 [21], halving of growth (GI50) required 2.64 µM. For the same compound, in the data set on SW-620, the growth at 0.01 µM is 100%. The TGI was 2.75 µM with RXF 393 and greater than 100 µM in the data set with 786-0. Also, in the data set with NCI/ADR-RES, the growth at 1 µM turned out to be 84%.

(Values after ChEMBL document CHEMBL5247578, “Effective synthesis of benzimidazoles-imidazo[1,2-a]pyrazine conjugates: A comparative study of mono-and bis-benzimidazoles for antitumor activity” (Eur J Med Chem, 2019).)
